This note sets out measurements from ChEMBL document CHEMBL2424623, “Enantioselective binding of chiral 1,14-dimethyl[5]helicene-spermine ligands with B- and Z-DNA” (Bioorg Med Chem, 2013).

SMILES strings stand for the structures. Values joined by “and” are separate entries in the source; they are usually repeats but may differ in a detail not shown here. Equal entries are not always repeated. Active and inactive are the calls of the source. The rule behind the calls is not given here.

A short description of assay [1]: Binding affinity to d(CGCGCG)2 DNA (unknown origin) assessed as association constant at 2:1 DNA to compound ratio by ITC analysis. In outline:
(§1)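 Isothermal titration calorimetry at 25.0 °C. Ligand at 1 mM, dissolved in the final ODN dialysate, was titrated into 10.0 µM duplex d(CGCGCG)2 or d(CGCm8GCG)2 in 5 mM Na cacodylate, 100 mM NaCl, pH 7.0. The first 2 µL injection was followed by 10 µL injections, and the first injection was discarded. Samples were degassed. Stoichiometry is ligand per duplex.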
In general terms: In ITC the heat of successive injections is recorded.

Assay [2] is described as follows: Binding affinity to d(CGCGCG)2 DNA (unknown origin) assessed as association constant at 4.0 compound to DNA molar ratio by ITC analysis. In outline: as §1
A short description of assay [3]: Binding affinity to d(CGCm8GCG)2 DNA (unknown origin) assessed as association constant at 1.8 compound to DNA molar ratio by ITC analysis. In outline: as §1
A short description of assay [4]: Binding affinity to d(CGCGCG)2 DNA (unknown origin) assessed as association constant at 2.0 compound to DNA molar ratio by ITC analysis. A digest of the protocol:
as §1

Assay [5] is described as follows: Binding affinity to d(CGCm8GCG)2 DNA (unknown origin) assessed as association constant at 1.7 compound to DNA molar ratio by ITC analysis. A digest of the protocol:
as §1

A short description of assay [6]: Induction of d(CGCGCG)2 DNA (unknown origin) to d(CGCm8GCG)2 DNA transition up to 160 uM by CD spectra analysis in presence of low concentration of NaCl. In outline: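 CD at 20 °C in a 2 mm cell. 20 µM d(CGCGCG)2 in 5 mM Na cacodylate, 100 mM NaCl, pH 7.0, was titrated with ligand stock from 0 to 160 µM. Spectra were blank-corrected and averaged over four scans.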

A short description of assay [7]: Selectivity ratio of Ka for d(CGCm8GCG)2 DNA (unknown origin) to Ka for d(CGCGCG)2 DNA (unknown origin). A digest of the protocol:
as §1

A short description of assay [8]: Selectivity ratio of Ka for d(CGCGCG)2 DNA (unknown origin) to Ka for d(CGCm8GCG)2 DNA (unknown origin). In outline: as §1
The nature of assay [9]: Selectivity ratio of Ka for 5'-biotin-conjugated d(TTTTCGCm8GCG-TTTT-CGCm8GCG) DNA (unknown origin) to Ka for 5'-biotin-conjugated d(TTTTCGCGCG-TTTT-CGCGCG) DNA (unknown origin).
A short description of assay [10]: Selectivity ratio of Ka for 5'-biotin-conjugated d(TTTTCGCGCG-TTTT-CGCGCG) DNA (unknown origin) to Ka for 5'-biotin-conjugated d(TTTTCGCm8GCG-TTTT-CGCm8GCG) DNA (unknown origin).
The nature of assay [11]: Binding affinity to d(CGCm8GCG)2 DNA (unknown origin) assessed as change in UV-melting temperature at 5 uM. A digest of the protocol: (§2)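 UV melting used 5 µM B- or Z-DNA in 5 mM Na cacodylate, 100 mM NaCl, pH 7.0, with or without 5 µM ligand. Temperature was ramped at 1 °C/min between 10 and 60 °C.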
Assay [12] can be described thus: Dissociation rate to 5'-biotin-conjugated d(TTTTCGCGCG-TTTT-CGCGCG) DNA (unknown origin) measured for 150 seconds by SPR analysis.
The nature of assay [13]: Dissociation rate to 5'-biotin-conjugated d(TTTTCGCm8GCG-TTTT-CGCm8GCG) DNA (unknown origin) measured for 150 seconds by SPR analysis. For orientation: In SPR one partner is held on a chip, and binding of the other changes the refractive index at the surface.
A short description of assay [14]: Binding affinity to d(CGCGCG)2 DNA (unknown origin) assessed as association constant at 3.5 compound to DNA molar ratio by ITC analysis. In outline: as §1
Assay [15] is described as follows: Binding affinity to d(CGCm8GCG)2 DNA (unknown origin) assessed as association constant at 4.1 compound to DNA molar ratio by ITC analysis. In outline:
as §1

Assay [16] in a line: Binding affinity to d(CGCGCG)2 DNA (unknown origin) assessed as change in UV-melting temperature at 5 uM. In outline: as §2

Broadly, the ΔTm is the shift of the melting midpoint relative to a reference. In the case of `Cc1cccc2ccc3c4c(c5ccc6cccc(C)c6c5c3c12)C(=O)N(CCCNCCCCNCCCN)C4=O`, the Ka in [1] was found to be 3.7 ×10⁸ /M; in assay [2], 0.083 ×10⁷ /M; in assay [3], 0.17 ×10⁷ /M; in [4], 36.7 ×10⁷ /M; in assay [5], 0.67 ×10⁷ /M. Further, the outcome in assay [6] was Active. Also, the Selectivity ratio came to 2 in assay [7], 50 in assay [8], 2 in assay [9] and 7 in assay [10]. In assay [11], the ΔTm is 7.5 °C and 3.3 °C. For the same compound, the koff in assay [12] was 3.7 ×10⁻³ /s and 8.59 ×10⁻³ /s; in assay [13] it was 5.48 ×10⁻³ /s and 6.68 ×10⁻³ /s.

As for `NCCCNCCCCNCCCN1C(=O)C(c2ccc3ccccc3c2)=C(c2ccc3ccccc3c2)C1=O`, the Ka in [14] is 0.62 ×10⁷ /M; in assay [15], 0.31 ×10⁷ /M. In addition, the results for the ΔTm in [11] and in [16] were 18 °C and 16 °C, respectively. For the same compound, the koff in assay [12] came to 7.49 ×10⁻³ /s; in assay [13], 6.66 ×10⁻³ /s.
